MEX-5 binding – MEX-5 zinc finger RNA-binding disruptors – biochemical, C. elegans, fluorescence polarization, MLPCN library, primary screen; hit rate 0.38% among 300,000; activity score (negative = inhibition of binding), % at 10 µM; Zinc finger protein mex-5 (Caenorhabditis elegans), Q9XUB2; MEX-5/FITC-TCR2 RNA binding; hits give low values;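 active means inhibition past about -25% in most replicates, and total fluorescence under double the plate's negative control median, limit read from the data; inconclusive means replicates evenly split on the limit, or fluorescence at least double controls; inactive means too little inhibition in most replicates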
EBV gp42 block – Epstein-Barr virus gp42 inhibitors, primary screen, biochemical, uHTS, fluorescence polarization; inhibition, % (tested at 21.74 µM); hit rate 0.42% among 220,000; Glycoprotein 42 (Epstein-Barr virus (strain AG876)), Q1HVG2; Fluorescence polarization binding assay, mP read-out
Runt-SMMHC FRET – inhibitors of RUNX1 Runt–CBFb-SMMHC binding, primary screen, biochemical, FRET, Cerulean-Runt, Venus-CBFb-SMMHC, uHTS; Runt-related transcription factor 1 (Homo sapiens) + Core-binding factor subunit beta …; Cerulean-Runt/Venus-CBFb-SMMHC FRET ratio 530/480, 1 h; AID 1434, 2008; hit rate 0.74% among 220,000; inhibition, % at 20 µM;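 active means mean inhibition across duplicate retests at 20 µM reaching about 50%, limit read from the data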;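 further: inhibitors lower the FRET ratio by blocking Runt binding to CBFb-SMMHC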
PKD1 inh – inhibitors of human PKD1 kinase, biochemical, fluorescence polarization; Serine/threonine-protein kinase D1 (Homo sapiens), Q15139; PKD1 kinase fluorescence polarization assay; inhibition, % (no concentration beside the values); hit rate 0.056% among 200,000; AID 797, 2007
Target sequence (Q15139 whole entry, looked up): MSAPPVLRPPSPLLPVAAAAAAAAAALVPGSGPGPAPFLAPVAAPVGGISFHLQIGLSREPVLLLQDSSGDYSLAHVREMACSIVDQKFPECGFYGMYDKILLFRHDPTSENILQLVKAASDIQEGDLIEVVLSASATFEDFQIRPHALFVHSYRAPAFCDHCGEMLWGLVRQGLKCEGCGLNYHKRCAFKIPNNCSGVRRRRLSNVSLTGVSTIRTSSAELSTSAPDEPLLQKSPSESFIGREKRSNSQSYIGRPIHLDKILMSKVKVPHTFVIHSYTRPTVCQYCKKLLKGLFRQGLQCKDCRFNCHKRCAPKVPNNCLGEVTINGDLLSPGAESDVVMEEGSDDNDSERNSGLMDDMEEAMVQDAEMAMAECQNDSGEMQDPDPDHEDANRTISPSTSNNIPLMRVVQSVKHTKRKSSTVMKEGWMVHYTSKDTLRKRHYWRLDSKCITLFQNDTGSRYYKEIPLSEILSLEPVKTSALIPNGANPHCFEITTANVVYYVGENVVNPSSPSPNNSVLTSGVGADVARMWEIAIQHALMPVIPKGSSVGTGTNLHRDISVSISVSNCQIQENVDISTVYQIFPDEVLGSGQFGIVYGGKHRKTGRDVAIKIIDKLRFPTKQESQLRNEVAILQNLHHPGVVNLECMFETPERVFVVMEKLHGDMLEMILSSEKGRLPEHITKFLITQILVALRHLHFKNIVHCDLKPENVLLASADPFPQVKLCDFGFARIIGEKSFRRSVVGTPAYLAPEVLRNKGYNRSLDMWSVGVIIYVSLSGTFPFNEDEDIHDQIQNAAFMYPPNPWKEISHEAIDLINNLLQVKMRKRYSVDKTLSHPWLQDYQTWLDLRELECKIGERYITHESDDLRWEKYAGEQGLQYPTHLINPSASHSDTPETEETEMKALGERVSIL
RanGTP-Impb inh – inhibitors of RanGTP-importin-beta interaction, primary screen, biochemical, FRET, CFP-Ran, YFP-importin-beta, homogeneous | Ran GTPase (GTP-bound) - importin-beta complex | cell-free CFP-Ran/YFP-importin-beta FRET ratio | inhibition, % (test concentration not listed) | hit rate 1.1% among 300,000;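 active means more than half of the replicate wells show a fall in the fluorescence ratio signal beyond about 16%, limit read from the data, passing the limit was not always enough; inconclusive means exactly half of the replicate wells pass the set limit; inactive means fewer than half of replicates pass the limit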
Runt-CBFb FRET – inhibitors of RUNX1 Runt–CBFb binding, primary screen, biochemical, FRET, Cerulean-Runt, Venus-CBFb, uHTS. inhibition, % at 20 µM. AID 1496, 2009. hit rate 0.46% among 220,000. Cerulean-Runt/Venus-CBFb FRET ratio 530/480, 1 h. Runt-related transcription factor 1 (Homo sapiens) + Core-binding factor subunit beta …;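 active means inhibition over about 50% at 20 µM in the single-dose screen, limit read from the data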
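Measured by: fluorescence energy transfer, 422 nm excitation, 530/480 nm emission; Assay system: Cerulean-Runt domain; Medium: Tris pH 7.5 buffer with BSA; Measure: loss of energy transfer signal; Controls: 5 µM unlabeled CBFb as full-inhibition high control; Incubation: protein complex preformed 1 h, compound exposure 1 h, room temperature, dark.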
Hits are given with their value; . = inactive; ? = inconclusive; / = no result shown. In the library only some 2% were active in any assay of this set; here they are far more common. Unless noted, no stated cut-off is given here; in the data, active means inhibition above about 50%; inactive means the rest.

SMILES | MEX-5 binding | EBV gp42 block | Runt-SMMHC FRET | PKD1 inh | RanGTP-Impb inh | Runt-CBFb FRET
C/C(=N\Nc1nc2ccccc2s1)c1cccs1 | . | . | . | . | 22 | .
O=C(/C=C/c1ccco1)NC(=S)NNC(=O)c1ccco1 | -26 | . | . | . | . | .
COc1ccc(CNC(=O)c2cc(-c3ccncc3)nc3c(C)cc(C)cc23)cc1OC | . | . | . | . | . | .
Cc1c(C(=O)O)cccc1-n1c(C)cc(C=O)c1C | . | . | 92 | . | . | .
Cc1ccc2c(n1)sc1c(-c3ccccc3)c(C#N)c(N)nc12 | . | . | 100 | . | 56 | .
CN(CCC(=O)Nc1ccc(Cl)cc1)Cc1ccccc1 | . | / | / | / | . | /
COC(=O)Cn1c2ccc(C)cc2c2nc3ccccc3nc21 | . | / | / | / | 20 | /
CCC(C)COC(=O)C(C#N)c1nc2ccccc2nc1N1CCCCC1 (stereo not drawn) | . | . | . | . | 23 | .
C/C(CC(=O)NCC(C)C)=N\NC(=O)COc1cc(C)c(Br)cc1Br | . | . | . | . | . | .
N=c1c(C(=O)NCCN2CCOCC2)cc2c(=O)n3ccccc3nc2n1CCCN1CCOCC1 | . | / | / | / | 145 | /
O=S(=O)(Nc1ccc(-c2nc3cccnc3s2)cc1)c1cc(F)ccc1F | . | . | 85 | / | . | .
Cc1ccc(C2C3CN(C(C)C)CC=C3C(C#N)=C(N)C2(C#N)C#N)cc1 (stereo not drawn) | -28 | 89 | 63 | / | 63 | 81
Cc1ccc2nc(N(CCCN(C)C)C(=O)CS(=O)(=O)c3ccccc3)sc2c1 | . | / | / | / | ? | /
COCCCNC(=O)c1cc2c(=O)n3cccc(C)c3nc2s1 | . | / | / | / | . | /
CCN(Cc1nc(-c2cccc(C)c2)no1)C(=O)c1ccco1 | . | / | / | / | . | /
O=c1oc2c(CN3CCCCC3)c(O)ccc2c2c1CCCC2 | . | . | . | . | . | .
CC(C)(O)C1Cc2cc(/C=C/C(=O)O)c(O)cc2O1 (stereo not drawn) | . | . | 63.1 | . | . | .
O=C(c1ccccc1)c1cc2ccccc2oc1=O | . | / | / | / | . | /
CCN(CC)S(=O)(=O)c1ccc2nc(CCl)[nH]c2c1 | . | . | . | . | . | .
COc1ccc(/C(O)=C2/C(=O)C(=O)N(CCN(C)C)C2c2ccccn2)cc1OC (stereo not drawn) | . | . | . | . | 23 | .
CCCn1c(SCCc2ccccc2)nc2c1c(=O)[nH]c(=O)n2C | . | 115 | . | . | . | .
CCCCn1c(N)c(N(CCOC)C(=O)c2cccc(S(=O)(=O)N(CC)c3ccccc3)c2)c(=O)[nH]c1=O | . | / | / | / | . | /
CN1C(=O)N(C)c2ccc(C=O)c3cccc1c23 | . | . | 92.4 | . | . | 59.4
ClCc1nc2ccccc2n1Cc1ccccc1 | -66 | / | / | / | . | /
CCCCC1OC2(C)OC(=N)C1(C#N)C(C#N)(C#N)C2c1ccccc1 (stereo not drawn) | / | . | . | . | / | .
SMILES | MEX-5 binding | EBV gp42 block | Runt-SMMHC FRET | PKD1 inh | RanGTP-Impb inh | Runt-CBFb FRET
Oc1ccc(N=Nc2n[nH]c(-c3ccccc3)n2)cc1 | -37 | . | . | . | . | .
Cn1cc(CN2CCC[C@H]2CO)c(-c2cccc(Cl)c2)n1 | . | . | . | . | 110.4 | .
CCN(CC)c1ccc2cc(C(N)=O)c(=N)oc2c1 | ? | . | 92 | . | 151 | .
CNC(=O)n1cc(C)c(-c2cccs2)n1 | . | . | . | / | . | .
CCc1ccc[n+](-c2[nH]c(=O)sc2/C=N/NC([S-])=Nc2ccccc2)c1 | -55 | 66 | . | . | . | .
O=C(C1CCN(S(=O)(=O)c2ccccc2)CC1)N1CCCCC1 | . | / | / | / | . | /
C/C(=N\Nc1nc(-c2ccccc2)cs1)c1cccs1 | . | . | . | . | . | .
Cc1ccc2nc(N3CCN(CCO)CC3)nc(-c3ccccc3)c2c1 | . | / | / | / | ? | /
CCNC(=O)/C(C#N)=C/c1c(N2CCN(c3ccccc3)CC2)nc2ccccn2c1=O | . | / | / | / | . | /
CCC(C(=O)NC1CCCCC1)n1c2ccccc2c2nc(=O)cc(C)n21 (stereo not drawn) | . | / | / | / | . | /
Cn1c(/C=C(\C#N)C(N)=S)ccc1-c1ccc(Br)cc1 | / | . | 92.2 | . | / | 89.2
CN1C(=O)Cc2cc(S(=O)(=O)N3CCOCC3)ccc21 | . | . | . | . | 39 | .
CCN(C(=O)CN1CCc2ccccc21)c1c(N)n(Cc2ccccc2)c(=O)[nH]c1=O | . | . | 57 | . | . | .
Cc1ccc2nc3c(cc(C(=O)NCc4cccnc4)c(=N)n3C(C)C)c(=O)n2c1 | / | / | . | / | / | .
N=C1/C(=C\c2ccc(-c3ccc(C(=O)O)cc3)o2)C(=O)N=C2SC=C(c3ccccc3)N12 | . | 61 | . | / | . | .
CC1(C)CC(=O)C2=C(C1)N(c1cccc(O)c1)C1=C(C2)C(=O)CC(C)(C)C1 | . | . | 57 | . | 74 | .
Cc1oc(/N=C/c2ccccc2O)c(C#N)c1C | . | . | . | . | . | .
Cc1cc(=O)n2cccc(O)c2n1 | . | . | . | . | ? | .
Cn1c(=O)c2[nH]c(N/N=C(/C#N)C(N)=O)nc2n(C)c1=O | -27 | . | . | / | . | .
COc1cccc(CNC(=O)CCCSc2ccccc2)c1 | . | / | / | / | . | /
CCN(CC(=O)NCc1cccs1)C(=O)c1cccc(S(=O)(=O)Nc2ccc(C)cc2)c1 | . | / | / | / | . | /
C=CCOc1ccc(/C=C/C(=O)OCC(=O)N(C)CC(=O)Nc2ccc(F)cc2)cc1 | . | / | / | / | / | /
COc1ccc(-c2cc(Cl)cc3c(=O)c4ccccc4n(C)c23)cc1F | . | / | / | / | 112 | /
O=c1c2cc(Br)cc(Br)c2oc2nc3n(c(=O)c12)CCCS3 | . | . | . | . | . | .
Cc1cc(NC(=O)c2ccccc2Cl)no1 | . | . | . | . | . | .
CC(=O)c1cccc(-c2ccc3c(=O)[nH]c(Nc4ccccc4)cc3c2)c1 | . | / | / | / | 21.6 | /
N#CC1=C(N)C(C#N)(C#N)C(c2cccnc2)C2COCC=C12 (stereo not drawn) | -26 | . | / | . | . | /
CCOC(=O)c1c(C)[nH]c(C)c1C(=O)CSc1nc2ccccc2n1CC | . | 122 | . | . | . | .

High-throughput results deposited in PubChem by several laboratories.
